# Assay results from ChEMBL document CHEMBL2086314, “Synthesis and anticonvulsant activity of new N-Mannich bases derived from 3-(2-fluorophenyl)- and 3-(2-bromophenyl)-pyrrolidine-2,5-diones. Part II” (Bioorg Med Chem, 2012).
# Activity calls are given as the source filed them. The rule behind the calls is not given here.
# System: Mus musculus
# Assay: Anticonvulsant activity in ip dosed CF-1 albino mouse assessed as protection from maximal electric shock-induced seizures measured after 0.5 hrs
# Assay type: functional
# Settings: read-out: MED
# How it was run: (§1)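 Male CF-1 mice dosed ip at 30, 100 or 300 mg/kg, suspension in 0.5% methylcellulose/water. MES: corneal electrodes primed with electrolyte containing anaesthetic, 50 mA, 60 Hz, 0.2 s. Examined 0.5 and 4 h after dosing. Value is the minimum dose protecting half or more of the animals.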
row,Compound,minimal effective dose [mg/kg]
1,Cl.Cl.O=C1CC(c2ccccc2Br)C(=O)N1CN1CCN(CCO)CC1 (racemic),100
2,O=C1NC(=O)C(c2ccccc2)(c2ccccc2)N1 [PHENYTOIN],30

# System: Mus musculus
# Assay: Neurotoxicity in CF-1 albino mouse assessed as myoclonic jerks at 100 mg/kg, ip measured after 0.5 hrs by rotarod test
# Assay type: toxicity, organism-based
# Design: dose 100 mg/kg, route intraperitoneal
# Settings: in vivo
row,Compound,Activity
1,Cl.Cl.O=C1CC(c2ccccc2Br)C(=O)N1CN1CCN(CCO)CC1 (racemic),Toxic

# System: Mus musculus
# Assay: Anticonvulsant activity in ip dosed CF-1 albino mouse assessed as protection from maximal electric shock-induced seizures measured after 4 hrs
# Assay type: functional
# Settings: read-out: MED
# How it was run: as §1
row,Compound,minimal effective dose [mg/kg]
1,Cl.Cl.O=C1CC(c2ccccc2Br)C(=O)N1CN1CCN(CCO)CC1 (racemic),100
2,O=C1NC(=O)C(c2ccccc2)(c2ccccc2)N1 [PHENYTOIN],30

# System: Mus musculus
# Assay: Anticonvulsant activity in ip dosed CF-1 albino mouse assessed as protection against subcutaneous pentylenetetrazol-induced seizures measured after 4 hrs
# Assay type: functional
# Settings: read-out: MED
# How it was run: (§2)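 scPTZ test in male CF-1 mice. Compound suspended in 0.5% methylcellulose/water, ip at 30, 100 or 300 mg/kg. Pentylenetetrazole 85 mg/kg (CD97, clonic seizures lasting at least 5 s) given subcutaneously at the test time, read at 0.5 and 4 h. Value is the minimum dose protecting half or more of the animals.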
row,Compound,minimal effective dose [mg/kg]
1,Cl.Cl.O=C1CC(c2ccccc2Br)C(=O)N1CN1CCN(CCO)CC1 (racemic),300

# System: Mus musculus
# Assay: Neurotoxicity in ip dosed CF-1 albino mouse assessed as motor impairment measured after 0.5 hrs by rotarod test
# Assay type: toxicity, organism-based
# Settings: in vivo
# How it was run: (§3)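 Rotarod neurotoxicity in male CF-1 mice given ip doses of 30, 100 or 300 mg/kg (0.5% methylcellulose suspension), examined 0.5 and 4 h after dosing. Impairment means failing to hold balance on the rod for 1 min. Value is the minimum dose causing toxicity in half or more of the animals; response comments are recorded.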
row,Compound,MTC [mg/kg]
1,Cl.Cl.O=C1CC(c2ccccc2Br)C(=O)N1CN1CCN(CCO)CC1 (racemic),300
2,O=C1NC(=O)C(c2ccccc2)(c2ccccc2)N1 [PHENYTOIN],100

# System: Mus musculus
# Assay: Neurotoxicity in CF-1 albino mouse assessed as motor impairment, ip measured after 4 hrs by rotarod test
# Assay type: toxicity, organism-based
# Settings: in vivo
row,Compound,MTC [mg/kg]
1,O=C1NC(=O)C(c2ccccc2)(c2ccccc2)N1 [PHENYTOIN],100

# System: Mus musculus
# Assay: Neurotoxicity in CF-1 albino mouse assessed as motor impairment at 300 mg/kg, ip measured after 4 hrs by rotarod test
# Assay type: toxicity, organism-based
# Design: dose 300 mg/kg, route intraperitoneal
# Settings: in vivo
# How it was run: as §3
row,Compound,Activity
1,Cl.Cl.O=C1CC(c2ccccc2Br)C(=O)N1CN1CCN(CCO)CC1 (racemic),Non-toxic

# System: Mus musculus
# Assay: Anticonvulsant activity in ip dosed CF-1 albino mouse assessed as protection against subcutaneous pentylenetetrazol-induced seizures measured after 0.5 hrs
# Assay type: functional
# Settings: read-out: MED
# How it was run: as §2
row,Compound,minimal effective dose [mg/kg]
1,Cl.Cl.O=C1CC(c2ccccc2Br)C(=O)N1CN1CCN(CCO)CC1 (racemic),100

# System: Mus musculus
# Assay: Anticonvulsant activity in CF-1 albino mouse assessed as protection against subcutaneous pentylenetetrazol-induced seizures at 300 mg/kg, ip measured after 0.5 hrs
# Assay type: functional, organism-based
# Design: dose 300 mg/kg
# Settings: not given
# How it was run: as §2
row,Compound,Activity
1,O=C1NC(=O)C(c2ccccc2)(c2ccccc2)N1 [PHENYTOIN],inactive

# System: Mus musculus
# Assay: Anticonvulsant activity in CF-1 albino mouse assessed as protection against subcutaneous pentylenetetrazol-induced seizures at 300 mg/kg, ip measured after 4 hrs
# Assay type: functional, organism-based
# Design: dose 300 mg/kg
# Settings: not given
# How it was run: as §2
row,Compound,Activity
1,O=C1NC(=O)C(c2ccccc2)(c2ccccc2)N1 [PHENYTOIN],inactive

# System: Mus musculus
# Assay: Neurotoxicity in CF-1 albino mouse assessed as myoclonic jerks at 300 mg/kg, ip measured after 4 hrs by rotarod test
# Assay type: toxicity, organism-based
# Design: dose 300 mg/kg, route intraperitoneal
# Settings: in vivo
row,Compound,Activity
1,Cl.Cl.O=C1CC(c2ccccc2Br)C(=O)N1CN1CCN(CCO)CC1 (racemic),Toxic

# System: Rattus norvegicus
# Assay: Anticonvulsant activity in Sprague-Dawley rat assessed as protection from maximum electric shock-induced seizures at 30 mg/kg, po measured after 0.25 hrs
# Assay type: functional
# Settings: not given
# How it was run: (§4)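 Male Sprague–Dawley rats, four per group, given 30 mg/kg orally as a suspension in 0.5% methylcellulose/water. MES stimulus 150 mA, 60 Hz, 0.2 s via corneal electrodes. Tested at 0.25, 0.5, 1, 2 and 4 h; value is rats protected out of four.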
row,Compound,Activity [%]
1,Cl.Cl.O=C1CC(c2ccccc2Br)C(=O)N1CN1CCN(CCO)CC1 (racemic),25
2,O=C1NC(=O)C(c2ccccc2)(c2ccccc2)N1 [PHENYTOIN],25

# System: Rattus norvegicus
# Assay: Anticonvulsant activity in Sprague-Dawley rat assessed as protection from maximum electric shock-induced seizures at 30 mg/kg, po measured after 0.5 hrs
# Assay type: functional
# Settings: not given
# How it was run: as §4
row,Compound,Activity [%]
1,Cl.Cl.O=C1CC(c2ccccc2Br)C(=O)N1CN1CCN(CCO)CC1 (racemic),25
2,O=C1NC(=O)C(c2ccccc2)(c2ccccc2)N1 [PHENYTOIN],100

# System: Rattus norvegicus
# Assay: Anticonvulsant activity in Sprague-Dawley rat assessed as protection from maximum electric shock-induced seizures at 30 mg/kg, po measured after 1 hr
# Assay type: functional
# Settings: not given
# How it was run: as §4
row,Compound,Activity [%]
1,Cl.Cl.O=C1CC(c2ccccc2Br)C(=O)N1CN1CCN(CCO)CC1 (racemic),0
2,O=C1NC(=O)C(c2ccccc2)(c2ccccc2)N1 [PHENYTOIN],75

# System: Rattus norvegicus
# Assay: Anticonvulsant activity in Sprague-Dawley rat assessed as protection from maximum electric shock-induced seizures at 30 mg/kg, po measured after 2 hrs
# Assay type: functional
# Settings: not given
# How it was run: as §4
row,Compound,Activity [%]
1,Cl.Cl.O=C1CC(c2ccccc2Br)C(=O)N1CN1CCN(CCO)CC1 (racemic),0
2,O=C1NC(=O)C(c2ccccc2)(c2ccccc2)N1 [PHENYTOIN],75

# System: Rattus norvegicus
# Assay: Anticonvulsant activity in Sprague-Dawley rat assessed as protection from maximum electric shock-induced seizures at 30 mg/kg, po measured after 4 hrs
# Assay type: functional
# Settings: not given
# How it was run: as §4
row,Compound,Activity [%]
1,Cl.Cl.O=C1CC(c2ccccc2Br)C(=O)N1CN1CCN(CCO)CC1 (racemic),25
2,O=C1NC(=O)C(c2ccccc2)(c2ccccc2)N1 [PHENYTOIN],75

# System: Rattus norvegicus
# Assay: Neurotoxicity in Sprague-Dawley rat assessed as motor impairment at 30 mg/kg, po by rotarod test
# Assay type: toxicity, organism-based
# Design: dose 30 mg/kg, route oral
# Settings: in vivo
# How it was run: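 Male Sprague–Dawley rats, four animals, oral 30 mg/kg in 0.5% methylcellulose/water. Motor impairment on the rotarod (failure to keep balance for 1 min) assessed alongside MES at five times from 0.25 to 4 h.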
row,Compound,Activity
1,Cl.Cl.O=C1CC(c2ccccc2Br)C(=O)N1CN1CCN(CCO)CC1 (racemic),Non-toxic
2,O=C1NC(=O)C(c2ccccc2)(c2ccccc2)N1 [PHENYTOIN],Non-toxic

# System: not listed separately
# Assay: Neurotoxicity in po dosed Sprague-Dawley rat assessed as motor impairment measured at time of peak effect by rotarod test
# Assay type: toxicity, organism-based
# Settings: in vivo
# How it was run: (§5)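 Male Sprague–Dawley rats dosed orally (0.5% methylcellulose suspension). MES 150 mA, 60 Hz, 0.2 s; rotarod impairment is failure to keep balance for 1 min. Groups of eight, at the previously estimated time of peak effect, with doses varied until at least three points fell in the 10–90% range. ED50/TD50 with 95% confidence intervals from regression; PI = TD50/ED50.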
row,Compound,TD50 [mg/kg]
1,O=C1NC(=O)C(c2ccccc2)(c2ccccc2)N1 [PHENYTOIN],> 100

# Organism: Rattus norvegicus
# Assay: Protective index, ratio of TD50 for Sprague-Dawley rat to ED50 for Sprague-Dawley rat assessed as protection from maximum electric shock-induced seizures
# Assay type: functional
# Settings: not given
# How it was run: as §5
row,Compound,Ratio TD50/ED50
1,O=C1NC(=O)C(c2ccccc2)(c2ccccc2)N1 [PHENYTOIN],3.6

# System: Rattus norvegicus
# Assay: Anticonvulsant activity in po dosed maximum electric shock-induced Sprague-Dawley rat assessed as time of peak effect
# Assay type: functional
# Settings: not given
# How it was run: as §5
row,Compound,Time [h]
1,O=C1NC(=O)C(c2ccccc2)(c2ccccc2)N1 [PHENYTOIN],2

# Organism: Mus musculus
# Assay: Protective index, ratio of TD50 for CF-1 albino mouse to ED50 for CF-1 albino mouse assessed as protection from maximum electric shock-induced seizures
# Assay type: functional
# Settings: not given
# How it was run: (§6)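 ED50 and TD50 determined in male CF-1 mice after ip dosing (0.5% methylcellulose suspension) at the previously estimated time of peak effect. MES 50 mA, 60 Hz, 0.2 s. Groups of eight, with doses varied until at least three points fell between 10–90% protection or motor impairment. Regression gives ED50/TD50 with 95% confidence intervals; PI = TD50/ED50.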
row,Compound,Ratio TD50/ED50
1,O=C1NC(=O)C(c2ccccc2)(c2ccccc2)N1 [PHENYTOIN],7.74

# System: Mus musculus
# Assay: Anticonvulsant activity in ip dosed maximal electric shock-induced CF-1 albino mouse assessed as time of peak effect
# Assay type: functional
# Settings: not given
# How it was run: as §6
row,Compound,Time [h]
1,O=C1NC(=O)C(c2ccccc2)(c2ccccc2)N1 [PHENYTOIN],1
